# Legend:
# [1] = system: Streptococcus pyogenes; experiment: Antibacterial activity against penicillin-susceptible Streptococcus pyogenes after 24 hrs by broth microdilution method; assay type: functional
# Outline: (§1)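 MIC by standard broth microdilution per NCCLS guidance. Strain panel: B. subtilis ATCC9372 and S. aureus ATCC25923 as standard susceptible strains, S. aureus ATCC29213 as […], S. pyogenes PS as penicillin-susceptible, S. pneumoniae ATCC49619 as standard susceptible, alongside Gram-negative strains.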
# [2] = system: Staphylococcus aureus; experiment: Antibacterial activity against Staphylococcus aureus ATCC 25923 after 24 hrs by broth microdilution method; assay type: functional; settings: ATCC 25923, 24 h; outline: as §1
# [3] = system: Bacillus subtilis; experiment: Antibacterial activity against Bacillus subtilis ATCC 9372 after 24 hrs by broth microdilution method; assay type: functional; settings: ATCC 9372, 24 h; outline: as §1
# [4] = system: Escherichia coli; experiment: Antibacterial activity against Escherichia coli ATCC 25922 after 24 hrs by broth microdilution method; assay type: functional; settings: ATCC 25922, 24 h; outline: as §1
# [5] = system: Bacillus subtilis; experiment: Inhibition of FtsZ in Bacillus subtilis ATCC 9372 assessed as decrease in cell division by measuring lowest compound concentration at which bacterial filamentation is observed after 5 hrs by phase-contrast light microscopy
# Outline: (§2)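 Cell division inhibition scored by cell morphology under phase-contrast light microscopy. B. subtilis ATCC9372, E. coli ATCC25922 and S. aureus ATCC25923 were exposed to compound. The lowest concentration giving filamentation (B. subtilis, E. coli) or ballooning (S. aureus) was recorded as the cell division inhibitory concentration.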
# [6] = system: Streptococcus pneumoniae; experiment: Antibacterial activity against Streptococcus pneumoniae ATCC 49619 after 24 hrs by broth microdilution method; assay type: functional; settings: ATCC 49619, 24 h; outline: as §1
# [7] = system: Staphylococcus aureus; experiment: Antibacterial activity against penicillin-resistant Staphylococcus aureus clinical isolate after 24 hrs by broth microdilution method; assay type: functional
# [8] = system: Escherichia coli ATCC 25922; experiment: Inhibition of FtsZ in Escherichia coli ATCC 25922 assessed as decrease in cell division by measuring lowest compound concentration at which bacterial filamentation is observed after 5 hrs by phase-contrast light microscopy; outline: as §2
# [9] = system: Pseudomonas aeruginosa; experiment: Antibacterial activity against Pseudomonas aeruginosa ATCC 27853 after 24 hrs by broth microdilution method; assay type: functional; settings: ATCC 27853, 24 h; outline: as §1
# [10] = system: Staphylococcus aureus; experiment: Antibacterial activity against Staphylococcus aureus ATCC 29213 after 24 hrs by broth microdilution method; assay type: functional; settings: ATCC 29213, 24 h; outline: as §1
# [11] = molecular target: T1, Cell division protein FtsZ (Staphylococcus aureus) (UniProt P0A031); experiment: Inhibition of FtsZ in Staphylococcus aureus ATCC 25923 assessed as decrease in cell division by measuring lowest compound concentration at which bacterial ballooning is observed after 5 hrs by phase-contrast light microscopy; outline: as §2
# T1 sequence (whole entry): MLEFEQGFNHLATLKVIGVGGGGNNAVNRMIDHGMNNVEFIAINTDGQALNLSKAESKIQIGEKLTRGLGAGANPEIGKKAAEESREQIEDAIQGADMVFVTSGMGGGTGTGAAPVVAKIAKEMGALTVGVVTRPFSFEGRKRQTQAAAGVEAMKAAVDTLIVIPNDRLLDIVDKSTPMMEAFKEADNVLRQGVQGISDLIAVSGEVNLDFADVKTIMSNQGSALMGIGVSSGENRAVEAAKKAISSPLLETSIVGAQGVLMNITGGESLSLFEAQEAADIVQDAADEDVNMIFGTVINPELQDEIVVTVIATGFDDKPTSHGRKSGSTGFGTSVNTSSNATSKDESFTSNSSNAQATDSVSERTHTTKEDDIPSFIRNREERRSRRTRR
SMILES,MIC [1] [µg/mL],MIC [2] [µg/mL],MIC [3] [µg/mL],MIC [4] [µg/mL],INH [5] [µg/mL],MIC [6] [µg/mL],MIC [7] [µg/mL],INH [8] [µg/mL],MIC [9] [µg/mL],MIC [10] [µg/mL],INH [11] [µg/mL]
NC(=O)c1c(F)ccc(OCCCCCn2cnc3cc([N+](=O)[O-])ccc32)c1F,1020,512,512,512,32,512,2050,256,512,1020,–
NC(=O)c1c(F)ccc(OCCCn2cnc3cc([N+](=O)[O-])ccc32)c1F,512,1020,256,1020,128,512,1020,512,512,512,1020
NC(=O)c1c(F)ccc(OCCCCCBr)c1F,128,8,16,256,2,128,16,64,256,16,4
NC(=O)c1c(F)ccc(OCCCn2cnc3ccccc32)c1F,1020,1020,1020,512,512,512,1020,512,512,512,256
CCCCC(CC)COc1ccc(F)c(C(N)=O)c1F (configuration not stated),> 128,1,0.25,256,0.125,64,8,64,128,8,0.25
NC(=O)c1c(F)ccc(OCCCBr)c1F,64,16,32,128,16,> 128,32,64,128,32,16
NC(=O)c1c(F)ccc(OCCCCCl)c1F,64,8,4,128,2,128,8,64,128,8,4
CCOCCC(=O)COc1ccc(F)c(C(N)=O)c1F,> 128,64,64,256,32,128,256,64,128,128,128
NC(=O)c1c(F)ccc(OCCCCCCBr)c1F,64,1,1,128,0.5,> 128,2,64,128,2,1
NC(=O)c1c(F)ccc(OCCCCCCn2cnc3ccccc32)c1F,512,512,256,512,128,256,1020,256,512,256,128
NC(=O)c1c(F)ccc(OCCCCCCl)c1F,64,16,4,128,2,128,16,64,128,32,16
NC(=O)c1c(F)ccc(OCCBr)c1F,64,16,16,128,2,> 128,32,32,128,64,16
CC(C)COc1ccc(F)c(C(N)=O)c1F,> 128,32,64,256,32,128,64,64,128,128,16

# — ChEMBL document CHEMBL4002610, “Design, synthesis and biological activity evaluation of novel 2,6-difluorobenzamide derivatives through FtsZ inhibition” (2017)
